The record followed here is ChEMBL document CHEMBL1126066, “Biological activities and quantitative structure-activity relationships of spiro[imidazolidine-4,4'(1'H)-quinazoline]-2,2',5(3'H)-triones as aldose reductase inhibitors” (J Med Chem, 1992).

What is called Inhibition is how much of the control response was suppressed. For orientation: inhibition in vivo means the change of the read-out against control, counted positive when it falls.

The subject of test [1] is Rattus norvegicus. Nature of the test: In vivo inhibition of polyol accumulation in the sciatic nerve of galactosemic rats, activity is expressed as percent inhibition of poloyl accumulation. The format is functional. Also on record: concentration or dose not given beside the values. The method, boiled down:
(§1)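 Male Wistar rats (SIC, 4 weeks old), three per group, had free access to water and a 20% galactose diet containing the compound for 6 days. Galactose-only and standard-diet groups served as controls. Rats were bled under ether anesthesia on day 7. Sciatic nerve polyol was measured by a modified Dvornik assay. % inhibition = (galactose control − treated)/(galactose control − normal) × 100. Student's t-test was used.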

Test [2] concerns Rattus norvegicus. Nature of the test: In vivo inhibition of polyol accumulation in the sciatic nerve of galactosemic rats, activity is measured as polyol contents. The format is functional, organism-based. The method in brief: as §1
Test [3] relates to Rattus norvegicus. Nature of the test: Compound was evaluated in vivo for percent inhibition of polyol accumulation at a dose of 15 mg/kg per day. The format is functional. The method, boiled down:
(§2)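 Galactosemic male Wistar rats (4 weeks old, n = 3) received the compound in a 20% galactose diet for 6 days and were killed on day 7. Sciatic nerve or lens polyol was measured by a modified Dvornik assay. Mean % inhibition = (galactose control − treated)/(galactose control − normal control) × 100.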

The test system of test [4] is Rattus norvegicus. Nature of the test: Compound was evaluated in vivo for percent inhibition of polyol accumulation at a dose of 3 mg/kg per day. The format is functional. The method in brief: as §2
In test [5] the test system is Rattus norvegicus. Description: Compound was evaluated in vivo for […] at a dose of 15 mg/kg per day. In kind it is functional, organism-based. The conditions noted are these: Sciatic nerve. The method, boiled down: as §1
Test [6] has as its system Rattus norvegicus. Description: Compound was evaluated in vivo for […] at a dose of 90 mg/kg per day. The format is functional, organism-based.
Test [7] relates to Rattus norvegicus. Description: Compound was evaluated in vivo for inhibition of polyol accumulation in rat at a dose of 15 mg/kg per day.
Test [8] has as its system Rattus norvegicus. Nature of the test: Compound was evaluated in vivo for polyol content in lens of galactosemic rats at a dose of 3 mg/kg per day.
For test [9], the system named is Rattus norvegicus. Description: Compound was evaluated in vivo for 50% inhibition of polyol accumulation in rat sciatic nerve at a dose of 3 mg/kg per day.
Test [10] has as its system Rattus norvegicus. Description: Compound was evaluated in vivo for 50% inhibition of enzymatic activity of partially purified AR from male rabbit sciatic nerve at a dose of 90 mg/kg per day. In kind it is functional, organism-based. The method, boiled down:
as §1

Each structure is given as a SMILES string. Values joined by “and” are separate entries in the source; they are usually repeats but may differ in a detail not shown here. Equal values may be shown once.

On to `CN1C(=O)Nc2ccc(F)cc2[C@]12NC(=O)NC2=O`, for which the Inhibition in [1] was found to be 15.5%. Besides, in [2], the polyol content came out at 12.1 µmol/g.

`CN1C(=O)Nc2cc([N+](=O)[O-])ccc2C12NC(=O)NC2=O` (stereo not drawn): in [1], the Inhibition amounted to 11.5%. Further, the polyol content in [2] was determined as 10.3 µmol/g.

For the molecule `Cc1cc2c(cc1Cl)C1(NC(=O)NC1=O)N(C)C(=O)N2` (stereo not drawn), the Inhibition in test [1] is reported as 58%. Further, the polyol content in test [2] was found to be 6.8 µmol/g.

With `COc1cc2c(cc1Cl)C1(NC(=O)NC1=O)N(C)C(=O)N2` (stereo not drawn), the Inhibition in test [1] is listed as 24.6%. In test [2], this molecule showed a polyol content of 8.3 µmol/g.

In [1], `CN1C(=O)Nc2ccc(Br)cc2C12NC(=O)NC2=O` (stereo not drawn) came in with an Inhibition of 74.7%. The molecule also had a polyol content in test [2] of 5.6 µmol/g.

In turn, `CN1C(=O)Nc2c([N+](=O)[O-])cc([N+](=O)[O-])cc2C12NC(=O)NC2=O` (stereo not drawn) showed an Inhibition in [1] of 14.1%. The same molecule returned a polyol content in test [2] of 10.1 µmol/g.

On to `CN1C(=O)Nc2c(Cl)cc(Cl)cc2C12NC(=O)NC2=O` (stereo not drawn), for which, in test [1], the Inhibition was 63.1%. This molecule showed a polyol content in test [2] of 5.8 µmol/g.

`CN1C(=O)Nc2cc(Cl)c([N+](=O)[O-])cc2C12NC(=O)NC2=O` (stereo not drawn) showed an Inhibition in test [1] of 7.7%. The same molecule returned a polyol content in test [2] of 10.6 µmol/g.

As to `CCOC(=O)c1ccc2c(c1)C1(NC(=O)NC1=O)N(C)C(=O)N2` (stereo not drawn), the Inhibition in test [1] was determined as 22.2%. In [2], the polyol content stood at 11.1 µmol/g.

As for `CN1C(=O)Nc2ccc(OC(=O)/C=C/c3ccccc3)cc2C12NC(=O)NC2=O` (stereo not drawn), the Inhibition in test [1] is 29.3%. This molecule displayed a polyol content in [2] of 10.4 µmol/g.

In test [1], `CN1C(=O)Nc2ccccc2[C@@]12NC(=O)NC2=O` yielded an Inhibition of 39%. Besides, the polyol content in test [2] is 8.4 µmol/g.

In test [1], `COc1c(Cl)cc2c(c1Cl)NC(=O)N(C)C21NC(=O)NC1=O` (stereo not drawn) had an Inhibition of 37.5%. The same molecule yielded a polyol content in [2] of 8.4 µmol/g.

As to `CN1C(=O)Nc2c([N+](=O)[O-])cc(Cl)cc2C12NC(=O)NC2=O` (stereo not drawn), in [1], the Inhibition worked out at 29.2%. The polyol content in test [2] was 8 µmol/g.

In the case of `NN1C(=O)Nc2ccccc2C12NC(=O)NC2=O` (stereo not drawn), the Inhibition in test [1] turned out to be 12.2%. This molecule also yielded a polyol content in [2] of 11.3 µmol/g.

In test [1], `COc1ccc2c(c1)NC(=O)N(C)C21NC(=O)NC1=O` (stereo not drawn) had an Inhibition of 21%. The same molecule gave a polyol content in test [2] of 9.8 µmol/g.

In turn, `Cc1ccc2c(c1)C1(NC(=O)NC1=O)N(C)C(=O)N2` (stereo not drawn) yielded an Inhibition in test [1] of 30.9%. In addition, the polyol content in test [2] is 9 µmol/g.

In the case of `CN1C(=O)Nc2cc(Cl)ccc2C12NC(=O)NC2=O` (stereo not drawn), the Inhibition in test [1] came to 22.3%. This molecule registered a polyol content in test [2] of 11.4 µmol/g.

As for `CN1C(=O)Nc2ccc(Cl)cc2C12NC(=O)NC2=O` (stereo not drawn), in test [1], the Inhibition is 68%. The polyol content in test [2] was 6.7 µmol/g.

For `O=C1NC(=O)[C@@]2(CCOc3ccc(F)cc32)N1` [SORBINIL], the inhibition in vivo at 15 mg/kg/day in [3] was 90.2%.

With `Cc1cccc2c1C1(NC(=O)NC1=O)N(C)C(=O)N2` (stereo not drawn), in [1], the Inhibition amounted to 27.5%. In test [2], this molecule had a polyol content of 9.2 µmol/g.

Take `CN1C(=O)Nc2ccccc2C12NC(=O)NC2=O` (stereo not drawn): the Inhibition in test [1] stood at 32.5%. Further, the polyol content in [2] was found to be 8.8 µmol/g.

In turn, `CN1C(=O)Nc2ccc([N+](=O)[O-])c(Cl)c2C12NC(=O)NC2=O` (stereo not drawn) displayed an Inhibition in test [1] of 0%. In test [2], the polyol content amounted to 11.5 µmol/g.

In the case of `CN1C(=O)Nc2ccc([N+](=O)[O-])cc2C12NC(=O)NC2=O` (stereo not drawn), the Inhibition in test [1] is on record as 15.5%. The molecule further showed a polyol content in test [2] of 12.1 µmol/g.

`CN1C(=O)Nc2c(F)cccc2C12NC(=O)NC2=O` (stereo not drawn) registered an Inhibition in test [1] of 29.9%. Besides, the polyol content in test [2] is 9.5 µmol/g.

In the case of `CN1C(=O)Nc2cc(N3CCOCC3)c([N+](=O)[O-])cc2C12NC(=O)NC2=O` (stereo not drawn), the Inhibition in test [1] stood at 10.3%. Further, the polyol content in test [2] was determined as 10.4 µmol/g.

`Cc1ccc2c(c1)NC(=O)N(C)C21NC(=O)NC1=O` (stereo not drawn): the Inhibition in test [1] is given as 37.5%. In addition, the polyol content in [2] worked out at 8.4 µmol/g.

On to `CCN1C(=O)Nc2ccccc2C12NC(=O)NC2=O` (stereo not drawn), for which the Inhibition in test [1] was found to be 19.5%. In test [2], this molecule registered a polyol content of 9.6 µmol/g.

Take `CN1C(=O)Nc2ccc(Cl)cc2[C@@]12NC(=O)NC2=O`: the Inhibition in test [4] was 23.4% and 0%; in test [1], 100%. Moreover, the polyol content in test [5] was 4.8 µmol/g; in test [6], 42.4 µmol/g; in test [7] it was 59.2 µmol/g; in test [8], 58.9 µmol/g; in test [9] it was 7.5 µmol/g; in test [2] it was 3.4 µmol/g. The polyol content in test [10] came to 2.8 µmol/g.

In turn, `CN1C(=O)Nc2c(cc(F)c(F)c2F)C12NC(=O)NC2=O` (stereo not drawn) registered an Inhibition in [1] of 29.9%. For the same molecule, the polyol content in test [2] is 9.5 µmol/g.

As to `O=C1NC(=O)C2(N1)NC(=O)Nc1ccccc12` (stereo not drawn), in [1], the Inhibition is given as 15.1%. Besides, in [2], the polyol content came out at 10.7 µmol/g.

Regarding `CN1C(=O)Nc2cc(Cl)c(Cl)cc2C12NC(=O)NC2=O` (stereo not drawn), the Inhibition in test [1] turned out to be 52.9%. The same molecule showed a polyol content in test [2] of 7.5 µmol/g.

Consider `CN1C(=O)Nc2ccc(F)cc2C12NC(=O)NC2=O` (stereo not drawn), for which, in [1], the Inhibition is recorded as 58.7%. The molecule also registered a polyol content in [2] of 6.7 µmol/g.

In test [1], `CN1C(=O)Nc2cc3c(cc2C12NC(=O)NC2=O)OCO3` (stereo not drawn) had an Inhibition of 28.4%. In test [2], this molecule displayed a polyol content of 9.2 µmol/g.

In test [1], `CN1C(=O)Nc2cccc(Cl)c2C12NC(=O)NC2=O` (stereo not drawn) returned an Inhibition of 17.5%. Besides, the polyol content in [2] is 11.9 µmol/g.

The molecule `CN1C(=O)N(C)C2(NC(=O)NC2=O)c2ccccc21` (stereo not drawn) displayed an Inhibition in [1] of 28.4%. The polyol content in [2] turned out to be 9.2 µmol/g.

On to `CN1C(=O)Nc2ccc(Cl)cc2[C@]12NC(=O)NC2=O`, for which the Inhibition in [1] is listed as 26.3%. The polyol content in test [2] stood at 10.7 µmol/g.

In [1], `COc1ccc2c(c1)C1(NC(=O)NC1=O)N(C)C(=O)N2` (stereo not drawn) returned an Inhibition of 13.6%. The molecule also had a polyol content in [2] of 10.4 µmol/g.

With `CC(C)CN1C(=O)N(C)C2(NC(=O)NC2=O)c2ccccc21` (stereo not drawn), the Inhibition in test [1] was determined as 27.7%. Besides, the polyol content in test [2] stood at 8.1 µmol/g.

Molecule `CN1C(=O)Nc2ccc(F)cc2[C@@]12NC(=O)NC2=O` displayed an Inhibition in test [1] of 61%. The molecule also registered a polyol content in [2] of 6.6 µmol/g.

Consider `CN1C(=O)Nc2c(N)cc(Cl)cc2C12NC(=O)NC2=O` (stereo not drawn), for which, in test [1], the Inhibition stood at 44.6%. In test [2], this molecule gave a polyol content of 7 µmol/g.

With `CN1C(=O)Nc2ccc(OC(=O)c3ccccc3)cc2C12NC(=O)NC2=O` (stereo not drawn), the Inhibition in [1] came out at 12.3%. In addition, the polyol content in test [2] was 10.5 µmol/g.
